Test results published in paper PMC4462344 (Cancer Science, 2014).
Values joined by “and” are separate entries in the source; they are usually repeats but may differ in a detail not shown here. Equal values may be shown once. Marks after values point to notes of the source that are not given here.

Columns and labels:
Format in all cases: in vivo, Japanese CRPC patients
[1] = Plasma abiraterone acetate and abiraterone pharmacokinetics
Method in brief: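 Venous blood was drawn at predose and 0.5–12 h after dosing on cycle 1 days 1, 7 and 15 (monotherapy days 1–7; prednisone 5 mg twice daily from day 8), plus 24-h and trough samples. Samples were taken on NaF, spun at 1300 g and 4°C for 10 min, and stored at −20°C. Assay was validated LC/MS/MS (LLOQ 0.220 ng/mL). Cmax, tmax and AUC24 came from non-compartmental analysis.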

[2] = system: testosterone; test: Pharmacodynamics: serum testosterone concentration
Method in brief: (§1)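 Serum corticosterone, 11-deoxycorticosterone, testosterone and DHEA-S were measured at baseline and on days 2 and 8 of cycle 1. Abiraterone acetate was given orally once daily after an overnight fast, with no food for ≥1 h after dosing. It was given alone days 1–7, then with prednisone 5 mg twice daily. Results are summarised as change from baseline.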

[3] = system: castration-resistant prostate cancer; test: Efficacy: objective tumor response by RECIST
Method in brief: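 Patients with measurable lesions were assessed for objective tumour response by RECIST. Dosing was once-daily oral abiraterone acetate (250, 500 or 1000 mg, the 1000 mg given 1 h premeal or 2 h postmeal) in 28-day cycles, with prednisone 5 mg twice daily added from cycle 1 day 8 onward.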

[4] = system: dehydroepiandrosterone sulfate (DHEA-S); test: Pharmacodynamics: serum DHEA-S concentration
Method in brief: as §1

[5] = system: 11-deoxycorticosterone; test: Pharmacodynamics: serum 11-deoxycorticosterone concentration
Method in brief: as §1

[6] = system: corticosterone; test: Pharmacodynamics: serum corticosterone concentration
Method in brief: as §1

[7] = system: prostate-specific antigen (PSA); test: Efficacy: PSA response; settings: for patients who achieved ≥50% PSA decline from baseline at one or more evaluation time points: entire treatment period; for mean percentage change from baseline in PSA levels: week 12
Method in brief: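 Oral abiraterone acetate given once daily in 28-day cycles to chemotherapy-naïve patients on continued LHRH agonist or post-orchiectomy: monotherapy days 1–7 of cycle 1, then with prednisone 5 mg twice daily. PSA measured at screening and day 1 of each cycle. Response was a ≥50% fall from baseline confirmed to persist ≥4 weeks, per PCWG2.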

[8] = Cycle 1 Day 2, 1000 (+2 h) mg (n = 6)
[9] = Cycle 1 Day 2, 1000 (−1 h) mg (n = 6)
[10] = Cycle 1 Day 8, 1000 (+2 h) mg (n = 6)
[11] = Cycle 1 Day 8, 1000 (−1 h) mg (n = 6)

SMILES: C[C@]12CC[C@H](O)CC1=CC[C@@H]1[C@@H]2CC[C@]2(C)C(c3cccnc3)=CC[C@@H]12 [abiraterone]
- mean Cmax and AUC24 of abiraterone, 2 h postmeal versus 1 h premeal ([1]; 1000 mg cohort, overall): 3.1–6.0 times
- abiraterone Cmax and AUC24, 2 h postmeal versus 1 h premeal ([1]; AA 1000 mg multiple doses): approximately threefold to sixfold
- accumulation index for AUC24 of abiraterone ([1]; irrespective of dose): 1.40–1.69
- accumulation index for Cmax of abiraterone ([1]; irrespective of dose): 1.31–1.74
- time at which steady state of plasma abiraterone was reached ([1]; regardless of dose): ≤ 7 days

SMILES: CC(=O)O[C@H]1CC[C@@]2(C)C(=CC[C@@H]3[C@@H]2CC[C@]2(C)C(c4cccnc4)=CC[C@@H]32)C1 [Abiraterone acetate]
- plasma AA concentrations ([1]; most plasma concentrations, all cohorts, LLOQ 0.220 ng/mL): below the quantification limit
- Testosterone, mean (SD) change from baseline ([2]; Cycle 1 Day 2, 250 mg (n = 9)): −3.6 (3.64) ng/dL
- Testosterone, mean (SD) change from baseline ([2]; Cycle 1 Day 2, 500 mg (n = 6)): −4.8 (3.06) ng/dL
- Testosterone, mean (SD) change from baseline [2, 8]: −7.5 (1.87) ng/dL
- Testosterone, mean (SD) change from baseline [2, 9]: −8.0 (3.22) ng/dL
- Testosterone, mean (SD) change from baseline ([2]; Cycle 1 Day 8, 250 mg (n = 9)): −6.2 (4.06) ng/dL
- Testosterone, mean (SD) change from baseline ([2]; Cycle 1 Day 8, 500 mg (n = 6)): −8.2 (3.82) ng/dL
- Testosterone, mean (SD) change from baseline [2, 10]: −9.2 (2.32) ng/dL
- Testosterone, mean (SD) change from baseline [2, 11]: −10.8 (6.21) ng/dL
- mean change from baseline in testosterone levels, range over cohorts ([2]; day 8 in cycle 1, 250-1000 mg): -10.8 to -6.2 ng/dL
- patients in whom the disease had progressed (RECIST) ([3]; 250 mg): 1 patients
- patients with stable disease (RECIST) ([3]; 250 mg): 1 patients
- patients with partial response (RECIST) ([3]; 500 mg): 1 patients
- patients with stable disease (RECIST) ([3]; 500 mg): 2 patients
- patients in whom the disease had progressed (RECIST) ([3]; 1000 (+2 h) mg): 1 patients
- patients with partial response (RECIST) ([3]; 1000 (−1 h) mg): 1 patients
- patients with stable disease (RECIST) ([3]; 1000 (−1 h) mg): 2 patients
- patients in whom the disease had progressed (RECIST) ([3]; all cohorts): 2 patients
- patients with partial response (RECIST) ([3]; all cohorts): 2 patients
- patients with stable disease (RECIST) ([3]; all cohorts): 5 patients
- DHEA-S, mean (SD) change from baseline ([4]; Cycle 1 Day 2, 250 mg (n = 9)): −19.1 (13.49) ug/dL
- DHEA-S, mean (SD) change from baseline ([4]; Cycle 1 Day 2, 500 mg (n = 6)): −28.3 (24.32) ug/dL
- DHEA-S, mean (SD) change from baseline [4, 8]: −53.3 (34.14) ug/dL
- DHEA-S, mean (SD) change from baseline [4, 9]: −59.7 (49.87) ug/dL
- DHEA-S, mean (SD) change from baseline ([4]; Cycle 1 Day 8, 250 mg (n = 9)): −35.7 (25.51) ug/dL
- DHEA-S, mean (SD) change from baseline ([4]; Cycle 1 Day 8, 500 mg (n = 6)): −38.5 (37.31) ug/dL
- DHEA-S, mean (SD) change from baseline [4, 10]: −76.8 (54.02) ug/dL
- DHEA-S, mean (SD) change from baseline [4, 11]: −95.3 (77.99) ug/dL
- 11-deoxycorticosterone, mean (SD) change from baseline ([5]; Cycle 1 Day 2, 250 mg (n = 8)): 22.9 (10.13) ^† ng/dL
- 11-deoxycorticosterone, mean (SD) change from baseline ([5]; Cycle 1 Day 2, 500 mg (n = 6)): 40.3 (16.79) ng/dL
- 11-deoxycorticosterone, mean (SD) change from baseline [5, 8]: 45.7 (61.09) ng/dL
- 11-deoxycorticosterone, mean (SD) change from baseline [5, 9]: 36.3 (17.22) ng/dL
- 11-deoxycorticosterone, mean (SD) change from baseline ([5]; Cycle 1 Day 8, 250 mg (n = 8)): 45.9 (13.35) ^† ng/dL
- 11-deoxycorticosterone, mean (SD) change from baseline ([5]; Cycle 1 Day 8, 500 mg (n = 6)): 78.8 (36.41) ng/dL
- 11-deoxycorticosterone, mean (SD) change from baseline [5, 10]: 112.3 (65.15) ng/dL
- 11-deoxycorticosterone, mean (SD) change from baseline [5, 11]: 79.2 (51.53) ng/dL
- Corticosterone, mean (SD) change from baseline ([6]; Cycle 1 Day 2, 250 mg (n = 9)): 1097.1 (687.41) ng/dL
- Corticosterone, mean (SD) change from baseline ([6]; Cycle 1 Day 2, 500 mg (n = 6)): 2914.8 (1543.83) ng/dL
- Corticosterone, mean (SD) change from baseline [6, 8]: 4227.3 (2814.68) ng/dL
- Corticosterone, mean (SD) change from baseline [6, 9]: 1957.2 (1008.74) ng/dL
- Corticosterone, mean (SD) change from baseline ([6]; Cycle 1 Day 8, 250 mg (n = 9)): 2015.2 (769.39) ng/dL
- Corticosterone, mean (SD) change from baseline ([6]; Cycle 1 Day 8, 500 mg (n = 6)): 4086.5 (2478.82) ng/dL
- Corticosterone, mean (SD) change from baseline [6, 10]: 6426.2 (2212.64) ng/dL
- Corticosterone, mean (SD) change from baseline [6, 11]: 5147.8 (1642.75) ng/dL
- PSA response rate ([7]; 250 mg cohort): 67%
- PSA response rate ([7]; 500 mg cohort, listed as AA): 50%
- PSA response rate ([7]; 1000 (+2 h) mg cohort, listed as AA): 83% and 83.3%
- PSA response rate ([7]; 1000 (−1 h) mg cohort, listed as AA): 67% and 66.7%
- patients with ≥50% PSA decline confirmed to be maintained for at least 4 weeks ([7]; all cohorts): 18/27
- overall PSA response rate ([7]; all cohorts (N = 27), ≥50% decline maintained ≥4 weeks): 67%
- patients from each dose-group with ≥50% PSA reduction ([7]; each dose-group): At least 3 patients
- patients who achieved ≥50% PSA decline from baseline at one or more evaluation time points ([7]; 250 mg): 7 patients
- patients who achieved ≥50% PSA decline from baseline at one or more evaluation time points ([7]; 500 mg): 3 patients
- patients who achieved ≥50% PSA decline from baseline at one or more evaluation time points ([7]; 1000 (+2 h) mg): 5 patients
- patients who achieved ≥50% PSA decline from baseline at one or more evaluation time points ([7]; 1000 (−1 h) mg): 5 patients
- patients who achieved ≥50% PSA decline from baseline at one or more evaluation time points ([7]; all cohorts): 20/27
- mean percentage change from baseline in PSA levels ([7]; 250 mg): −51.2%
- mean percentage change from baseline in PSA levels ([7]; 500 mg): −29.1%
- mean percentage change from baseline in PSA levels ([7]; 1000 mg (+2 h)): −37.6%
- mean percentage change from baseline in PSA levels ([7]; 1000 mg (−1 h)): −60.4%
